This is a sample that favours compounds with a hit; in the whole collection about 3.8% have one here.
Beta apoptosis: blocks beta cell apoptosis. INS-1E cytokine-induced death, ATP luminescence, 48 h; percent of positive-control rescue, neutral wells zero. hit rate 0.8% among 300,000. protection from apoptosis, % (concentration not given with the values). AID 435005;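 active = Every replicate reaches about 75%, or at least half do and their mean reaches it too, limit read from the data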;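 note: 0% = cytokine-treated negative control wells and 100% = positive control rescue; higher means more ATP so stronger rescue from cytokine killing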
MC4R antagonist: human MC4R antagonism in cAMP assay. inhibition, % at 6.5 µM. hit rate 0.48% among 360,000. P32245. MC4R-expressing cells, MTII-stimulated cAMP, LANCE TR-FRET;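 active = inhibition above its plate's cutoff, the mean of tested wells on that plate plus 3 SD, cut at about 29% in these data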;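 note: 0% = Melanotan II alone and 100% = Melanotan II plus saturating MCL0020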
Target sequence (P32245 whole entry, looked up): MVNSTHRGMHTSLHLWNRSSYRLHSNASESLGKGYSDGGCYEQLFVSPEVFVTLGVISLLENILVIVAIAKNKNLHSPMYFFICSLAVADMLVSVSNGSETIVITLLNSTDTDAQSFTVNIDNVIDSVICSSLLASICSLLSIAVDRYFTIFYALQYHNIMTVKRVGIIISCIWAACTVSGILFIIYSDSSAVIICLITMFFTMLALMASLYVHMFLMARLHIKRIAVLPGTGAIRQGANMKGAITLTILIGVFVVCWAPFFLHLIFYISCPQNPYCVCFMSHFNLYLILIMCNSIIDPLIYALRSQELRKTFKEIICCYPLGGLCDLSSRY
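material = U2OS cells stably expressing human melanocortin 4 receptor (MC4R) | also added = Melanotan II challenge | dosing = single nominal compound dose of 6.5 µM | detection = TR-FRET with Eu-cAMP and labeled anti-cAMP, 671 nm | replication = singlicate | timing = compound 30 min, challenge 1 h, detection 1 h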
CSC inhib: cancer stem cell inhibition | cancer stem cell-like cells viability, luminescence | inhibition, % at 7.5 µM | hit rate 1.1% among 300,000; in the data active = inhibition above about 75%; tested in HMLE shEcad cells
ANO1 block: inhibitors of mouse TMEM16A calcium-activated chloride channel; normalized B-score (activity score, 25-100; higher = stronger inhibition) at 10 µM; HEK293 TMEM16A/YFP iodide influx fluorescence, ionomycin; hit rate 1.2% among 310,000; AID 588511;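 active = ratio plate-corrected score three or more library SD toward inhibition, starting fluorescence score within five deviations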;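 note: score derived from kinetic fluorescence span divided by baseline fluorescence per well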
ANO1 activ: activates or potentiates the mouse TMEM16A chloride channel; HEK293 TMEM16A/YFP-H148Q/I152L, iodide quench fluorescence; hits give low values; hit rate 0.3% among 340,000; B-score at 10 µM; AID 623877;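 active = fluorescence-ratio B-score plate-corrected deviation score at least 3 library SD below zero, with starting fluorescence score within 5 deviations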;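 note: channel opened by trigger with iodide after compound preincubation; score built on the fluorescence ratio of max minus min over baseline; more negative score means more quench and so TMEM16A activation or potentiation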
MC4R barr agon: agonists of human melanocortin 4 receptor (MC4R) beta-arrestin. P32245. U2OS MC4R beta-arrestin complementation, luminescence; percent of melanotan II response, DMSO zero. activation, % at 8.9 µM. hit rate 0.98% among 360,000;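 active = activation above a per-plate cutoff, the mean activation of sample wells on that plate plus 3 SD, cut at about 8% in these data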
Numbers without * were called inactive; i = inactive; x = no result given.

SMILES	Beta apoptosis	MC4R antagonist	CSC inhib	ANO1 block	ANO1 activ	MC4R barr agon
COc1cccc(-c2sc3ccc(OC)cc3c2-c2ccc(OCCN3CCOCC3)cc2)c1	-4	9	104*	x	i	0
CC1CC(C)CN(S(=O)(=O)c2ccc(C(=O)NCCCn3ccnc3)cc2)C1 (stereo unspecified)	114*	0	101*	i	i	-1
O=C(Cc1ccccc1)N/N=C/c1ccc([N+](=O)[O-])s1	88*	1	9	i	i	-2
CC(=O)Nc1ccc(NC(=O)C(C)OC(=O)CC23CC4CC(CC(Br)(C4)C2)C3)cc1 (stereo unspecified)	-5	9	-16	x	i	-1
COc1cc(C(=O)OCC(=O)NCCC2=CCCCC2)ccc1OCC(C)C	x	2	-3	i	i	9.2*
S=c1nc(Cc2ccc(Cl)cc2)[nH]c2ccccc12	-4	-8	7	i	i	8.9*
CCCc1nc(SCC(=O)NC2CCCC2)c2ccccc2n1	1	8	9	i	i	-2
COc1ccc(C)cc1-n1nnnc1SCc1nc(N)nc(N(C)C)n1	x	17	x	x	x	0
N#CC1=C(N)N2C(=C(C#N)C13CCN(Cc1ccccc1)CC3)Nc1ccccc12	-1	-8	-7	i	i	0
CCC(C)Sc1cc(-c2nc3cc(C)ccn3c2NC2CCCCC2)ccc1OC (stereo unspecified)	x	7	x	x	i	-3
Cc1ccc(S(=O)(=O)N2CC(O)C[C@H]2C(=O)OCC(=O)N2CCN(c3ccc(F)cc3)CC2)cc1C (stereo partly specified)	x	4	x	x	i	0
COc1ccc(-c2nn(-c3ccccc3)cc2/C=N/N2C(=O)CSC2=S)cc1	106*	11	108*	i	i	2
Cc1ccc(S(=O)(=O)N2CCC(=O)N(C(COCc3cccc(C(F)(F)F)c3)Cc3ccccc3)CC2)cc1 (stereo unspecified)	30	3	14	i	-19*	-1
CCCCn1c(SCC(=O)NC(C)(C)C)nnc1-c1ccco1	-6	7	-3	25*	i	-1
Cc1nn(-c2ccccc2)c2sc(C(=O)NNC(=O)COc3ccccc3)cc12	-1	-5	19	i	i	2
CCOc1ccc(C(=S)NC2CCCCC2)cc1OCC	2	3	-13	i	-6.5*	0
O=Nc1c2cc(-c3ccccc3)[nH]nc-2c2ccccc12	x	-20	x	x	i	4
O=C(NNc1ccc(-c2csnn2)cc1)c1ccccc1C(F)(F)F	1	3	13	i	i	-1
Cc1cccc2[nH]c3c(=O)n(CCN4CCNCC4)cnc3c12	-2	2	-6	i	i	0
Cc1[nH]n(-c2ccccc2)c(=O)c1/C=N/Nc1nncc(-c2ccccc2)n1	91*	0	110*	i	i	-2
CCc1c(O)nc(SC2CC(=O)N(c3ccccc3)C2=O)[nH]c1=O (stereo unspecified)	-4	11	-18	i	-29*	-2
CCC(C)Sc1cc(-c2nc3ccccn3c2NC2CCCCC2)ccc1OC (stereo unspecified)	31	21	126*	i	i	0
Cc1ccc(Cl)cc1NC(=O)CSc1sc2c(O)cc(=O)[nH]c2c1C#N	-4	-1	-4	i	-4.9*	-2
C/C(=N\NC(=O)c1cc(Br)ccc1O)c1ccccn1	105*	12	96*	i	i	0
Cc1ccc(-c2nc(NCc3ccco3)c3ccccc3n2)cc1	7	-5	96*	i	i	-2
SMILES	Beta apoptosis	MC4R antagonist	CSC inhib	ANO1 block	ANO1 activ	MC4R barr agon
CCCOc1ccc(/C=N/Nc2cccc([N+](=O)[O-])c2)c(O)c1	31	2	113*	i	i	5
CCOC(=O)N1CCC(NC(=O)C2CCCN(Cc3nc(-c4cccc(Cl)c4)oc3C)C2)CC1 (stereo unspecified)	78*	2	14	i	i	2
C[C@H]1[C@H](C)CC[C@]2(C)CC[C@]3(C)C(=CC(=O)C4[C@@]5(C)CC[C@H](O)C(C)(C)C5CC[C@]43C)[C@H]12 (stereo partly specified)	5	7	98*	x	i	2
COC(=O)c1sc2nc(N3CCCCC3)c3c(c2c1N)CCCC3	6	-3	85*	i	i	-1
Cc1ccc(C)c(S(=O)(=O)N2CCN(Cc3ccc(O)c4ncccc34)CC2)c1	87*	10	5	i	i	-3
CCC(C)[C@H](NC(=O)N1CC(=O)Nc2ccccc21)C(=O)N[C@@H](C(=O)O)c1ccccc1 (stereo partly specified)	-15	0	-5	i	i	1
CCOC(=O)c1sc(NC(=O)c2ccc(Cl)s2)cc1C	x	-1	5	i	-15*	0
COc1ccccc1-c1sc2cc3c(cc2c1-c1ccc(OCCN2CCCCC2)cc1)OCO3	36	3	x	x	i	3
CCC(Oc1ccccc1)C(=O)Nc1nnc(C)s1 (stereo unspecified)	-2	9	x	i	i	0
COc1ccccc1NC(=O)c1ccc(Br)c(S(=O)(=O)N2CCCC2)c1	x	3	-9	i	i	1
O=C(NCCc1ccccc1)C(=O)NCC1CCCN1S(=O)(=O)c1ccccc1 (stereo unspecified)	1	-7	7	i	i	0
Cc1csc2nc(CSc3nc4ccccc4o3)c(Br)n12	3	3	11	25*	i	3
O=C(Nc1nnc(SCc2ccc(Cl)cc2)s1)c1ccco1	-2	-3	27	i	i	8.8*
COC(=O)c1sc(S(=O)(=O)Nc2c(C)nn(C)c2C)c(C(=O)OC)c1C	x	11	x	x	i	-3
OCCNc1ncnc2c1nnn2Cc1ccccc1Cl	x	-2	x	x	x	1
COc1ccc(-c2oc(NC(=O)CSc3ncn[nH]3)c(C#N)c2-c2ccc(OC)cc2)cc1	-8	16	56	25*	i	1
COc1cccc(N2CCN(C(=O)c3cccc(S(=O)(=O)N4CCCC4)c3)CC2)c1	x	6	x	x	x	1
CSc1ncccc1C(=O)OCC(=O)c1[nH]c(C)c(C(C)=O)c1C	1	1	x	x	i	1
CC(C)(C)OC(=O)C[C@H]1C/C=C\C[C@H](CC(=O)NCCO)C(=O)N[C@@H](c2ccccc2)COC1=O	2	6	6	x	i	0
COc1ccc(C(=O)C[n+]2cc(-c3ccc(OC)cc3)n3c2CCCC3)cc1	72	13	-6	i	i	-2
COC(=O)[C@]1(C)N[C@H](CN(C)C(=O)c2ccccc2)[C@@H]2C(=O)N(C)C(=O)[C@@H]21	-6	4	-13	x	x	1
CC(c1ccccc1)N(C)C(=O)CSc1nnc(C2CC2)n1C1CC1 (stereo unspecified)	1	-2	x	x	i	-1
Cc1ccc(-n2ncc(Br)c(Br)c2=O)cc1	x	45*	x	x	i	1
Cc1ccc(N2CCN(C(=O)CNS(=O)(=O)c3ccc(Br)s3)CC2C)cc1 (stereo unspecified)	-1	3	-3	100*	i	1

Screening data: PubChem BioAssay, several laboratories
